Test results taken from BindingDB's records for doi:10.1021/jm00109a027 (University of Minnesota, 1991).

How the values were obtained:
[1] = molecular target: Kappa-type opioid receptor (Cavia porcellus, UniProt P41144); experiment: Compound was evaluated for the binding affinity to opioid receptor kappa using [3H]-EK as radioligand in guinea pig brain membrane
In short: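 Radioligand displacement in guinea pig brain membranes, modified from an earlier published method. [3H]EK was used with 1 μM DAMGO present to block μ sites.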

[2] = molecular target: Mu-type opioid receptor (Cavia porcellus, UniProt P97266); experiment: Compound was evaluated for the binding affinity to Opioid receptor mu using [3H]DAMGO as radioligand in guinea pig brain membrane
Chain of Mu-type opioid receptor (P97266 whole entry): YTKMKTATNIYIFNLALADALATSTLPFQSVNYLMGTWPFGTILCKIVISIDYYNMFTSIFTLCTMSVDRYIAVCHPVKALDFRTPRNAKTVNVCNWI

[3] = Compound was evaluated for the binding affinity to opioid receptor delta

Chain of Kappa-type opioid receptor (P41144 whole entry): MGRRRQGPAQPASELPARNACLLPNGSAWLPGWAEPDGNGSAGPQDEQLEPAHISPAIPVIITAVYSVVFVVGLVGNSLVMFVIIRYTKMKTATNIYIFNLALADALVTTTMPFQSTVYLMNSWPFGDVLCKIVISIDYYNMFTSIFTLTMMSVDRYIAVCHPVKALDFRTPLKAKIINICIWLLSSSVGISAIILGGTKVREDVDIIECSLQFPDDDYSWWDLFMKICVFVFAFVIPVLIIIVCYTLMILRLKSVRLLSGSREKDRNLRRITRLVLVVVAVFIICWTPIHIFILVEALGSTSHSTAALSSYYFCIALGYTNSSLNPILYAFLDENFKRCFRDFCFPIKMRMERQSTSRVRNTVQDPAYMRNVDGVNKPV

`Cn1c2c(c3c1[C@@H]1Oc4c(O)ccc5c4[C@@]14CCN(CC1CC1)[C@H](C5)[C@]4(O)C3)CCCC2` gave a Ki [1] of 203 nM and a Ki [2] of 16.8 nM.
With `Oc1ccc2c3c1O[C@H]1c4nc5ccccc5nc4C[C@@]4(O)[C@@H](C2)N(CC2CC2)CC[C@]314` the Ki [1] was 191 nM and the Ki [2] was 7.3 nM.
Compound `Oc1ccc2c3c1O[C@H]1C(c4c[nH]c5ccccc45)=CC[C@@]4(O)C(C2)N(CC2CC2)CC[C@]314` [4-cyclopropylmethyl-14-(1H-3-indolyl)-(1S,13S,17S)-12-oxa-4-azapentacyclo[9.6.1.01,13.05,17.07,18]octadeca-7(18),8,10,14-tetraene-10,17-diol] has a Ki [3] of 0.99 nM.
`Oc1ccc2c3c1O[C@H]1C(c4ccccc4)=CC[C@@]4(O)[C@@H](C2)N(CC2CC2)CC[C@]314` gave a Ki [1] of 0.01 nM and a Ki [2] of 0.005 nM.
Work on `Oc1ccc2c3c1O[C@H]1c4oc5ccccc5c4C[C@@]4(O)[C@@H](C2)N(CC2CC2)CC[C@]314` [CAS_111555-58-9] yielded a Ki [1] of 154 nM and a Ki [2] of 18.8 nM.
